The source made the active and inactive calls. The rule behind the calls is not given here.
Key:
[1] = system: Mus musculus; assay: In vivo inhibition of locomotor activity in mice following i.p. administration.; type: functional; conditions: ip
How it was run: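 Mice dosed ip, then immediately tested for 1 h in darkened cylindrical photobeam chambers. Activity expressed as percent inhibition versus vehicle-treated mice. ED50 with 95% confidence range from three to six doses, 6–18 animals per dose.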

[2] = system: Rattus norvegicus; assay: Inhibition of spontaneous locomotor activity after intraperitoneal injection into rat at 3 mg/kg; type: functional; conditions: ip
[3] = system: Rattus norvegicus; assay: Inhibition of spontaneous locomotor activity after intraperitoneal injection into rat at 30 mg/kg; type: functional; conditions: ip
[4] = target: T1, D(2) dopamine receptor (Rattus norvegicus, UniProt P61169); assay: In vitro binding affinity for dopamine receptor D2 on rat striatal membranes by [3H]spiperone displacement.; parameters: species or system Striatum, Membrane
T1 sequence (P61169 whole entry): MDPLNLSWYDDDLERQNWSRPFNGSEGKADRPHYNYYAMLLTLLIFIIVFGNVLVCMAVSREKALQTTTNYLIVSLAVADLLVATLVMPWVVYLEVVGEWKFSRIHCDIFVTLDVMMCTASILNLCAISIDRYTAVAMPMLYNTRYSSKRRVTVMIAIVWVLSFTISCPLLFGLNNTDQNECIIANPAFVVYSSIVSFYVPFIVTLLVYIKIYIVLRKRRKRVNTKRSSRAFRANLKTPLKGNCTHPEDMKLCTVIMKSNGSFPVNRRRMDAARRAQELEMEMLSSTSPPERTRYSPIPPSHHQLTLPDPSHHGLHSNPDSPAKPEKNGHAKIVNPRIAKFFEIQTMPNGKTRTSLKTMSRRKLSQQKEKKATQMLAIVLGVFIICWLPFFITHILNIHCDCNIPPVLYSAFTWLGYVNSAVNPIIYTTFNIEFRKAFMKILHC
How it was run: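 Displacement of [3H]spiperone (0.2 nM final) from rat striatal membranes; nonspecific binding defined with 1 μM (+)-butaclamol. IC50 determined, reported as Ki.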

[5] = species on record: Rattus norvegicus; assay: Inhibition of spontaneous locomotor activity after peroral injection into rat; type: functional
How it was run: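 Rats dosed orally before a 30 min test in darkened cylindrical photobeam chambers. Percent inhibition of activity relative to vehicle-treated rats; ED50 with 95% confidence range from three to six doses, 6–18 animals per dose.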

[6] = system: Rattus norvegicus; assay: Percent reversal of DOPA levels in the striatum of gamma-butyrolactone-treated rats at 10 mg/kg by intraperitoneal route; type: functional
How it was run: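 Male Long Evans rats received 10 mg/kg ip 1 h before sacrifice, with GBL (750 mg/kg ip) and NSD 1015 (100 mg/kg ip) 30 min before sacrifice. Striatal DOPA was quantified by HPLC-electrochemical detection and expressed as percent reversal between GBL + NSD 1015 (0%) and vehicle + NSD 1015 (100%) controls; n = 4-5 rats.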

[7] = species on record: Rattus norvegicus; assay: Inhibition of spontaneous locomotor activity after peroral injection into rat; Stimulation of locomotory activity; type: functional, organism-based
[8] = target: T1, D(2) dopamine receptor; assay: Binding affinity was determined in vitro on rat striatum using [3H]N-propylnorapomorphine against Dopamine receptor D2; type: tissue-based
How it was run: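 Rat striatal membranes; [3H]-NPA agonist radioligand at 0.35 nM final, labelling high-affinity state D2 sites; nonspecific binding defined with 2 μM (+)-butaclamol. IC50 determined by displacement, reported as Ki (nM).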

[9] = target: T2, D(4) dopamine receptor (Homo sapiens, UniProt P21917); assay: In vitro binding affinity towards human recombinant Dopamine receptor D4 expressed in CHO-K1 cells was determined using [3H]spiperone as radioligand; type: cell-based
T2 sequence (P21917 whole entry): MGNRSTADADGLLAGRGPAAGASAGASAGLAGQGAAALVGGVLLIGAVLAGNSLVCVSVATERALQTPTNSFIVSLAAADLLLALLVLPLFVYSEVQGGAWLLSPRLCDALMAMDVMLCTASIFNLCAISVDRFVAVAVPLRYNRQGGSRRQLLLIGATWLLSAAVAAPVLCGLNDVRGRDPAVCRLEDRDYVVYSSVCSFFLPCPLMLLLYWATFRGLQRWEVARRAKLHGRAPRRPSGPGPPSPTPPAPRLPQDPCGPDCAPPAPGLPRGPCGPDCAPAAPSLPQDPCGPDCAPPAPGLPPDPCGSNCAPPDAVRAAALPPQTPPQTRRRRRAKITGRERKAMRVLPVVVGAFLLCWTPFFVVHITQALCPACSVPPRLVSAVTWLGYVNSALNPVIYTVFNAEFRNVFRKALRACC
How it was run: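 CHO K1 cells stably transfected with human recombinant DA D4.2 receptor subtype; membranes incubated with [3H]spiperone (0.2 nM final); Ki values determined.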

[10] = target: D(3) dopamine receptor (Homo sapiens, UniProt P35462); assay: In vitro binding affinity towards human recombinant Dopamine receptor D3 receptor expressed in CHO-K1 cells was determined using [3H]spiperone as radioligand
Chain of D(3) dopamine receptor (P35462 whole entry): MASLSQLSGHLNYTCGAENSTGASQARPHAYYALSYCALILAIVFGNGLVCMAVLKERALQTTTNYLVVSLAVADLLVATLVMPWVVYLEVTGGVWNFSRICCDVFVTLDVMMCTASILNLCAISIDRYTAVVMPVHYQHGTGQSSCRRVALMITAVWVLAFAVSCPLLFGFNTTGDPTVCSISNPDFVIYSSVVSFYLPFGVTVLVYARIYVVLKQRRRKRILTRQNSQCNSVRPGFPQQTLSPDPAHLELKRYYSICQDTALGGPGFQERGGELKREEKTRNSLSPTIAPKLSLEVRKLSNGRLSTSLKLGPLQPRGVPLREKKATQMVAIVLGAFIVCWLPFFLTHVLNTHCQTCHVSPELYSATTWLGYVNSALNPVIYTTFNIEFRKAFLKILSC

[11] = system: Mus musculus; assay: Inhibition of apomorphine-induced climbing in mice after intraperitoneal injection; type: functional; conditions: ip
How it was run: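 Mice received apomorphine 1 mg/kg sc and returned to cages. Test compound or vehicle given ip 5 min later, and climbing scored 10 min after that; ED50 in mg/kg ip.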

[12] = system: Rattus norvegicus; assay: Decrease in dopamine neuronal firing rate in rats after intraperitoneal injection of 2.5 mg/kg; type: functional; parameters: scale not given: the % may be the effect or the level left
[13] = system: Rattus norvegicus; assay: Decrease of rat striatal dopamine overflow after intraperitoneal injection of 10 mg/kg measured via in vivo microdialysis; type: functional; parameters: scale not given: the % may be the effect or the level left
How it was run: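 Adult male Sprague-Dawley rats (200-250 g) under urethane in a stereotaxic frame, with a 4 mm probe in striatum perfused with artificial CSF at 2 μL/min. Dialysate collected every 20 min and assayed for catecholamines by HPLC-electrochemical detection, after 10 mg/kg ip; n = 4.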

[14] = species on record: Rattus norvegicus; assay: Compound was evaluated for ability to reverse gamma-butyrolactone (GBL)-induced sunthesis of DOPA in rat corpus striatum; type: functional
How it was run: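 Male Long Evans rats dosed 1 h before sacrifice; GBL 750 mg/kg ip plus NSD 1015 100 mg/kg ip given 30 min before sacrifice. Striatal DOPA measured by HPLC with electrochemical detection. ED50 read graphically as the dose giving 50% reversal of the GBL-induced rise in DOPA accumulation; 0% = GBL + NSD 1015, 100% = vehicle + NSD 1015.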

[15] = system: Rattus norvegicus; assay: Stereotypy in rats (intraperitoneal); type: functional; conditions: ip
How it was run: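 A trained observer rated rats for repetitive sniffing, licking and gnawing, 30 s per rat; a behaviour counted only if continuously present for at least 15 s. Rats observed 1 h after the test compound, then given the D1 agonist SKF 38393 and observed for another hour.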

[16] = Inhibition of sidman avoidance in squirrel monkey after peroral administration; type: functional; conditions: po
How it was run: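 Squirrel monkeys dosed orally; conditioned (Sidman) avoidance recorded for 6 h. Effect expressed as percent avoidance responding relative to control performance over the 4 h of peak effect; ED50 in mg/kg po.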

[17] = Decrease in squirrel monkey striatal dopamine overflow measured via in vivo microdialysis after administering a dose of 3 mg/kg intraperitoneally; type: functional; parameters: scale not given: the % may be the effect or the level left; conditions: route intraperitoneal
[18] = system: Rattus norvegicus; assay: Percent reversal of DOPA synthesis in the striatum of gamma-butyrolactone-treated rats at 10 mg/kg by intraperitoneal route; Increase; type: functional, organism-based; parameters: dose 10 mg/kg
How it was run: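 Male Long Evans rats given compound ip 1 h before sacrifice; GBL (750 mg/kg ip) plus NSD 1015 (100 mg/kg ip) 30 min before sacrifice. Striatal DOPA measured by HPLC with electrochemical detection. Result given as percent reversal between the GBL + NSD 1015 control (0%) and the vehicle + NSD 1015 control (100%); n = 4–5 animals.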

| SMILES | ED50 [1] | Ki [4] | ED50 [5] | Reversal [6] | also measured |
| --- | --- | --- | --- | --- | --- |
| c1ccc(N2CCN(C[C@H]3CC[C@@H](c4c[nH]c5ccccc54)CC3)CC2)nc1 | 1.2 mg/kg | 0.122 µM | – | – | inhibition in vivo at 3 mg/kg [2]: 57%; inhibition in vivo at 30 mg/kg [3]: 1.8% |
| c1ccc(N2CCN([C@H]3CC[C@@H](c4c[nH]c5ccccc54)CC3)CC2)nc1 | > 30 mg/kg | – | – | – | – |
| Fc1ccc(N2CCN(CC[C@H]3CC[C@H](c4c[nH]c5ccccc54)CC3)CC2)cc1 | > 30 mg/kg | 0.645 µM | – | – | – |
| c1cnc(N2CCN(CC[C@H]3CC[C@H](c4c[nH]c5ccccc54)CC3)CC2)nc1 | 3.3 mg/kg | 0.161 µM | 18.6 mg/kg | 34% | – |
| c1ccc(N2CCN(C[C@H]3CC[C@H](c4c[nH]c5ccccc54)CC3)CC2)nc1 | 2.3 mg/kg | 0.085 µM | 8.8 mg/kg | 81% | – |
| Fc1ccc2[nH]cc([C@H]3CC[C@H](CCN4CCN(c5ccccn5)CC4)CC3)c2c1 | 9 mg/kg | 0.11 µM | – | 100% | ED50 [7]: Stimulant |
| c1ccc(N2CCN(CC[C@H]3CC[C@H](c4c[nH]c5ccccc54)CC3)CC2)nc1 | 1.4 mg/kg | 0.05 µM | 4.8 mg/kg | 44% | Ki [8]: 0.0026 µM; Ki [9]: 0.073 µM; Ki [10]: 0.029 µM; ED50 [11]: > 30 mg/kg; Activity [12]: 100%; Activity [13]: 33%; ED50 [14]: 6.6 mg/kg; ED50 [15]: > 24 mg/kg; ED50 [16]: 1 mg/kg; Activity [17]: 38% |
| COc1ccc2[nH]cc([C@H]3CC[C@H](CCN4CCN(c5ccccn5)CC4)CC3)c2c1 | 2.2 mg/kg | 0.029 µM | > 30 mg/kg | 88% | – |
| C1=C(c2ccccc2)CC[C@H](CCN2CCN(c3ccccn3)CC2)C1 | – | 0.412 µM | – | – | – |
| Oc1ccc2[nH]cc(CCCCN3CC=C(c4ccccc4)CC3)c2c1 [ROXINDOLE] | 0.25 mg/kg | 0.014 µM | 47.6 mg/kg | 70% | – |
| Cn1cc([C@H]2CC[C@H](CCN3CCN(c4ccccn4)CC3)CC2)c2ccccc21 | > 30 mg/kg | 0.083 µM | – | – | – |
| C1=C(c2ccccc2)CCN(CC[C@H]2CC[C@@H](c3c[nH]c4ccccc43)CC2)C1 | 10.5 mg/kg | 0.028 µM | – | 5% | – |
| C1=C(c2cccs2)CCN(CC[C@H]2CC[C@H](c3c[nH]c4ccccc43)CC2)C1 | 11.6 mg/kg | 0.63 µM | – | – | – |
| c1ccc(N2CCN(CC[C@H]3CC[C@H](c4c[nH]c5ccccc54)CC3)CC2)cc1 | 13.9 mg/kg | 0.124 µM | – | – | Reversal [18]: inactive |
| C1=C(c2ccccc2)CCN(CC[C@H]2CC[C@H](c3c[nH]c4ccccc43)CC2)C1 | 7.2 mg/kg | 0.0087 µM | > 30 mg/kg | – | Reversal [18]: inactive |
| c1ccc(N2CCN([C@H]3CC[C@H](c4c[nH]c5ccccc54)CC3)CC2)nc1 | 1.2 mg/kg | 0.457 µM | 13.7 mg/kg | 38% | – |
| c1ccc(N2CCN(CC[C@H]3CC[C@@H](c4c[nH]c5ccccc54)CC3)CC2)nc1 | 4.7 mg/kg | 0.139 µM | 12.2 mg/kg | 60% | – |
| C1=C(c2c[nH]c3ccccc23)CCC(CCN2CCN(c3ccccn3)CC2)C1 (centres undefined) | – | 0.27 µM | – | – | – |
| Oc1ccc2[nH]cc([C@H]3CC[C@H](CCN4CCN(c5ccccn5)CC4)CC3)c2c1 | 0.6 mg/kg | 0.0086 µM | > 30 mg/kg | 25% | – |
